Laboratory results reported in article PMC9298202 (Chemmedchem, 2021).
Where two headings read alike, the source gives them in different places.

Experiments:
Assay type in all cases: cell-based
[1] = system: Trypanosoma cruzi SN3 amastigote forms; assay: Amastigote assay, T. cruzi SN3; details: for Selectivity index Amastigote forms: T. cruzi SN3, IC50 Vero cell toxicity/IC50 activity; for IC50: Trypanosoma cruzi, read-out: Activity IC50 Amastigote forms
How it was run: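 Vero cells in RPMI + 10% inactivated FBS (37 °C, 5% CO2) were seeded at 1×10^4 cells/well on coverslips for 2 days. They were infected 10:1 with SN3 metacyclic forms, obtained by 12-day culture of epimastigotes at 28 °C in modified Grace's medium (~40% metacyclic). After 24 h, cells were washed and exposed to 6.25–100 µM for 72 h. Giemsa-stained amastigotes were counted; IC50 from four determinations; SI used Vero IC50.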

[2] = system: Leishmania braziliensis amastigote forms; assay: In vitro activity on amastigote; details: for Selectivity index Amastigote forms: L. braziliensis, IC50 macrophages toxicity/IC50 activity; for IC50: Leishmania braziliensis, read-out: Activity IC50 Amastigote forms
How it was run: (§1)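 J774.2 macrophages were infected with promastigotes, which became intracellular amastigotes within 1 day; test compounds were then added. IC50 came from linear regression of Kc values at 1, 10, 25 and 200 µM, averaging four determinations.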

[3] = system: Leishmania braziliensis promastigote forms; assay: In vitro activity on promastigote; details: for Selectivity index Promastigote forms: L. braziliensis, IC50 macrophages toxicity/IC50 activity; for IC50: Leishmania braziliensis, read-out: Activity IC50 Promastigote forms
How it was run: (§2)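 Extracellular promastigotes were tested at 1, 10, 25 and 200 µM, and IC50 was derived by linear regression from Kc values, averaging four determinations.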

J774.2 macrophages = assay: Cytotoxicity in J774.2 macrophages; details: read-out: Toxicity in macrophages IC50
Vero cells = assay: Cytotoxicity in Vero cells; details: read-out: Vero cells toxicity IC50
How it was run: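 Vero cells were grown in RPMI + 10% inactivated FBS at 37 °C in humidified 5% CO2. They were resuspended at 1×10^5 cells/mL, cultured 2 days, then given fresh medium with test compound for 72 h. Viability was read by flow cytometry. IC50 was derived by linear regression from Kc values; results average four determinations.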

[4] = system: Trypanosoma cruzi SN3 trypomastigote forms; assay: Trypomastigote activity, T. cruzi SN3; details: for Selectivity index Trypomastigote forms: T. cruzi SN3, IC50 Vero cell toxicity/IC50 activity; for IC50: Trypanosoma cruzi, read-out: Activity IC50 Trypomastigote forms
[5] = system: Leishmania donovani amastigote forms; assay: In vitro activity on amastigote; details: for Selectivity index Amastigote forms: L. donovani, IC50 macrophages toxicity/IC50 activity; for IC50: Leishmania donovani, read-out: Activity IC50 Amastigote forms
How it was run: as §1

[6] = system: Leishmania infantum promastigote forms; assay: In vitro activity on promastigote; details: for Selectivity index Promastigote forms: L. infantum, IC50 macrophages toxicity/IC50 activity; for IC50: Leishmania infantum, read-out: Activity IC50 Promastigote forms
[7] = system: Leishmania infantum amastigote forms; assay: In vitro activity on amastigote; details: for Selectivity index Amastigote forms: L. infantum, IC50 macrophages toxicity/IC50 activity; for IC50: Leishmania infantum, read-out: Activity IC50 Amastigote forms
[8] = system: Trypanosoma cruzi SN3 epimastigote forms; assay: Epimastigote assay, T. cruzi SN3; details: for Selectivity index Epimastigote forms: T. cruzi SN3, IC50 Vero cell toxicity/IC50 activity; for IC50: Trypanosoma cruzi, read-out: Activity IC50 Epimastigote forms
How it was run: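 SN3 epimastigotes (Rhodnius prolixus isolate, Colombia) were grown at 28 °C in Grace's Insect Medium + 10% inactivated FBS. Exponential-phase cells were plated at 5×10^4 parasites/well with test compound in MTL medium at 100, 50, 25, 12,5 and 6,25 µM. Counts after 72 h used a Neubauer chamber. IC50 came from linear regression of Kc values; SI = Vero IC50/epimastigote IC50.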

[9] = system: Leishmania donovani promastigote forms; assay: In vitro activity on promastigote; details: for Selectivity index Promastigote forms: L. donovani, IC50 macrophages toxicity/IC50 activity; for IC50: Leishmania donovani, read-out: Activity IC50 Promastigote forms
How it was run: as §2

[10] = Chlorocebus sabaeus, Vero, 72 h
[11] = J774.2 macrophages after 72 h of culture (Table 1)
[12] = Vero cells after 72 h of culture

Compound | Selectivity index Amastigote forms [2] | IC50 [2] [µM] | Selectivity index Promastigote forms [3] | IC50 [3] [µM] | IC50 (J774.2 macrophages; Mus musculus, J774.2, 72 h) [µM] | IC50 (Vero cells; [10]) [µM] | Selectivity index Promastigote forms [6] | IC50 [6] [µM] | Selectivity index Epimastigote forms [8] | IC50 [8] [µM] | Selectivity index Promastigote forms [9] | IC50 [9] [µM] | also measured
c1ccc2c(NCCc3c[nH]cn3)nncc2c1 [1 e, 1‐[2‐(1H‐imidazol‐4‐yl)ethylamino]phthalazine] | 8 | 8.1 ± 0.4 | 4 | 14.5 ± 1.3 | 63.9 ± 3.6 | 350 ± 7.7 | 6 | 10.2 | 21 | 16.5 ± 0.6 | 7 | 9.6 ± 1.3 | Selectivity index Amastigote forms [1]: 24; IC50 [1]: 14.7 ± 1.1 µM; Selectivity index Trypomastigote forms [4]: 22; IC50 [4]: 15.9 ± 1.2 µM; Selectivity index Amastigote forms [5]: 6; IC50 [5]: 10.8 ± 1.1 µM; Selectivity index Amastigote forms [7]: 9; IC50 [7]: 7.4 ± 0.3 µM
c1ccc2c(NCCc3cn4ccccc4n3)nnc(NCCc3cn4ccccc4n3)c2c1 [2 c, N 1,N4‐bis(2‐(imidazo[1,2‐a]pyridin‐2‐yl)ethyl)phthalazine‐1,4‐diamine] |  |  |  | 14.7 ± 0.6 | 2.4 ± 0.1 | 19.6 ± 0.7 |  | 18.7 ± 1.4 | 1 (1) | 20.1 ± 1.3 |  | 22.4 ± 1.3 | 
Glucantime [reference compound] |  |  |  |  |  |  |  |  |  |  |  |  | IC50 (J774.2 macrophages; [11]): 15.2 ± 1 µM
c1cnc(NCCCCn2ccnc2)cn1 [4 c, N ‐(4‐(1H‐imidazol‐1‐yl)butyl)pyrazin‐2‐amine] | 3 | 7.7 ± 0.5 | 2 | 10.7 ± 1.1 | 22.3 ± 2.3 | 29.8 ± 1.6 | 2 | 9.6 ± 0.8 | 2 (2) | 17.9 ± 1.1 | 3 | 7.4 ± 0.4 | Selectivity index Amastigote forms [5]: 4; IC50 [5]: 5.5 ± 0.3 µM; Selectivity index Amastigote forms [7]: 4; IC50 [7]: 5.8 ± 0.2 µM
c1ccc2c(NCCc3c[nH]cn3)ncnc2c1 [3 a, N ‐[2‐(1H‐imidazol‐4‐yl)ethyl]‐quinazolin‐4‐amine] | 3 | 18.9 ± 1.6 | 2 | 29.1 ± 2.3 | 65.2 ± 3.3 | 112 ± 4.8 | 2 | 27.7 ± 3 | 4 | 25.9 ± 1.2 | 3 | 20.4 ± 2 | Selectivity index Amastigote forms [1]: 17; IC50 [1]: 6.7 ± 0.8 µM; Selectivity index Trypomastigote forms [4]: 26; IC50 [4]: 4.3 ± 0.3 µM
c1ccc2[nH]c(CCNc3nnc(NCCc4nc5ccccc5[nH]4)c4ccccc34)nc2c1 [2 a, N 1,N4‐bis[2‐(1H‐benzo[d]imidazol‐2‐yl)ethyl]phthalazine‐1,4‐diamine] | 4 | 4.4 ± 0.3 | 3 | 5.8 ± 0.2 | 18.7 ± 1 | 38.7 ± 1.7 | 1(1) | 19.9 ± 1.4 | 1 (1) | 33.5 ± 1.6 | 4 | 4.4 ± 0.2 | 
N‐ [2‐(1H‐imidazol‐4‐yl)ethylamino]pyrazine [4 a] |  |  |  |  |  |  |  |  |  |  |  |  | IC50 (J774.2 macrophages; [11]): 21.9 ± 1.5 µM; IC50 (Vero cells; [12]): 31 ± 2.6 µM
1‐[3‐(imidazol‐1‐yl)propylamino]pyridazine [1 b] |  |  |  |  |  |  |  |  |  |  |  |  | IC50 (J774.2 macrophages; [11]): 18.6 ± 1 µM; IC50 (Vero cells; [12]): 43.6 ± 2.7 µM
Clc1nnc(NCCc2cn3ccccc3n2)c2ccccc12 [2 d, 4‐chloro‐N‐(2‐(imidazo[1,2‐a]pyridin‐2‐yl)ethyl)phthalazin‐1‐amine] |  |  |  | 26.6 ± 5.4 | 2.4 ± 0.3 | 23.8 ± 2.1 |  | 21.8 ± 2.3 | 1 (1) | 19.6 ± 0.8 |  | 11.9 ± 0.7 | 
c1ccc2c(NCCCn3ccnc3)nncc2c1 [1 f, 1‐[3‐(imidazol‐1‐yl)propylamino]phthalazine] | 14 | 15 ± 0.9 | 12 | 17.8 ± 1.4 | 211 ± 10.3 | 156 ± 4.6 | 19 | 11.1 ± 0.4 | 1 | 102 ± 4.1 | 4 | 52 ± 3.6 | Selectivity index Amastigote forms [1]: 3; IC50 [1]: 44.3 ± 2.7 µM; Selectivity index Trypomastigote forms [4]: 4; IC50 [4]: 40.8 ± 3.1 µM; Selectivity index Amastigote forms [5]: 5; IC50 [5]: 44.7 ± 5.6 µM; Selectivity index Amastigote forms [7]: 20; IC50 [7]: 10.7 ± 0.7 µM
c1cnc(NCCCCCn2ccnc2)cn1 [4 d, N ‐(5‐(1H‐imidazol‐1‐yl)pentyl)pyrazin‐2‐amine] | 5 | 4.1 ± 0.3 | 6 | 3.7 ± 0.1 | 22 ± 1.7 | 37.2 ± 1.2 | 4 | 5.8 ± 0.3 | 2 (2) | 23.3 ± 0.7 | 6 | 3.8 ± 0.3 | Selectivity index Amastigote forms [5]: 11; IC50 [5]: 1.9 µM; Selectivity index Amastigote forms [7]: 5; IC50 [7]: 4 ± 0.4 µM
Clc1nnc(NCCc2nc3ccccc3[nH]2)c2ccccc12 [2 b, N‐ [2‐(1H‐benzo[d]imidazol‐2‐yl)ethyl]‐4‐chlorophthalazin‐1‐amine] | 5 | 5.3 ± 0.4 | 4 | 6.1 ± 0.5 | 25.2 ± 1.7 | 35 | 1(1) | 24.5 ± 2.5 | 1 (1) | 30 ± 0.8 | 2 | 10.7 ± 0.4 | 
Clc1ccc(NCCCn2ccnc2)nn1 [1 d, N ‐(3‐(1H‐imidazol‐1‐yl)propyl)‐6‐chloropyridazin‐3‐amine] |  |  | 1 | 13.5 ± 0.3 | 19.3 ± 1.1 | 33.2 ± 2.8 | 1 (1) | 15.3 ± 0.5 | 3 (3) | 11.8 ± 0.6 | 1 (1) | 20.6 ± 2.3 | 
Clc1ccc(NCCc2c[nH]cn2)nn1 [1 c, N ‐(2‐(1H‐imidazol‐4‐yl)ethyl)‐6‐chloropyridazin‐3‐amine] |  |  | 1 (1) | 28.1 ± 0.4 | 17.1 ± 1.7 | 39.6 ± 0.9 | 1 (1) | 19.9 ± 1.1 | 1 (1) | 30.5 ± 2.7 |  | 57.4 ± 4.1 | 
O=C(Cn1ccnc1[N+](=O)[O-])NCc1ccccc1 [BNZ, benznidazole, reference compound] |  |  |  |  |  | 13.6 ± 0.9 |  |  | 0.9 | 15.8 ± 1.1 |  |  | Selectivity index Amastigote forms [1]: 0.6; IC50 [1]: 23.3 ± 4.6 µM; Selectivity index Trypomastigote forms [4]: 2.2; IC50 [4]: 6.2 ± 0.7 µM
